≈ marks a conversion by molar mass, not a printed value.
Key:
Escherichia coli [1] = assay: Antibacterial activity against Escherichia coli PAZ505H8101 expressing AAC6'-1B after 24 hrs by geometric microdilution method; assay type: functional; conditions: PAZ505H8101, 24 h
Staphylococcus aureus [2] = assay: microbe, parasite or virus in culture; conditions: ATCC 25923, 24 h
Escherichia coli [3] = assay: microbe, parasite or virus in culture; conditions: ATCC 25922, 24 h
Staphylococcus aureus [4] = assay: Antibacterial activity against Staphylococcus aureus expressing aminoglycoside-[…] after 24 hrs by geometric microdilution method; assay type: functional
Procedure, shortened: (§1)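 Broth cultures were incubated in plates at 37 °C, and growth was read as absorbance at 650 nm after 1, 4, 7 and 24 h. Ampicillin (16 mg/L) was the positive control and DMSO the negative control. Each MIC (μg/mL) is the average of at least three determinations.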

Klebsiella pneumoniae = assay: Antibacterial activity against Klebsiella pneumoniae ATCC 700603 after 24 hrs by geometric microdilution method; assay type: functional; conditions: ATCC 700603, 24 h
Pseudomonas aeruginosa [5] = assay: Antibacterial activity against Pseudomonas aeruginosa PA22 (PT629) expressing MexXY after 24 hrs by geometric microdilution method; assay type: functional
Acinetobacter lwoffii [6] = assay: Antibacterial activity against Acinetobacter lwoffii ATCC 17925 after 24 hrs by geometric microdilution method; assay type: functional; conditions: ATCC 17925, 24 h
Escherichia coli [7] = assay: Antibacterial activity against Escherichia coli L58058.1 expressing ANT2''-1A after 24 hrs by geometric microdilution method; assay type: functional; conditions: L58058.1, 24 h
Pseudomonas aeruginosa [8] = assay: Antibacterial activity against Pseudomonas aeruginosa ATCC 27853 after 24 hrs by geometric microdilution method; assay type: functional; conditions: ATCC 27853, 24 h
Staphylococcus aureus [9] = assay: Antibacterial activity against fluoroquinolone-resistant Staphylococcus aureus 1199B expressing NorA efflux pump after 24 hrs by geometric microdilution method; assay type: functional; procedure, shortened: as §1
Staphylococcus aureus [10] = assay: Antibacterial activity against Staphylococcus aureus expressing aminoglycoside-6'-N-acetyltransferase/2''-O-phosphoryltransferase after 24 hrs by geometric microdilution method; assay type: functional; procedure, shortened: as §1
Staphylococcus aureus [11] = assay: Antibacterial activity against vancomycin-resistant Staphylococcus aureus VRS2 after 24 hrs by geometric microdilution method; assay type: functional; conditions: VRS2, 24 h; procedure, shortened: as §1
Acinetobacter lwoffii [12] = assay: Antibacterial activity against Acinetobacter lwoffii AI.88-483 expressing APH3'-6A after 24 hrs by geometric microdilution method; assay type: functional; conditions: AI.88-483, 24 h
Pseudomonas aeruginosa [13] = assay: Antibacterial activity against Pseudomonas aeruginosa F03 expressing AAC6'-2A after 24 hrs by geometric microdilution method; assay type: functional; conditions: F03, 24 h
Staphylococcus aureus [14] = assay: Antibacterial activity against Staphylococcus aureus expressing aminoglycoside-3'-O-phosphoryltransferase after 24 hrs by geometric microdilution method; assay type: functional; procedure, shortened: as §1
Staphylococcus aureus [15] = assay: Antibacterial activity against healthcare-acquired methicillin-resistant Staphylococcus aureus ATCC 33592 after 24 hrs by geometric microdilution method; assay type: functional; conditions: ATCC 33592, 24 h; procedure, shortened: as §1
Staphylococcus aureus [16] = assay: Antibacterial activity against 14- and 15-membered macrolide-resistant Staphylococcus aureus expressing MsrA efflux pump after 24 hrs by geometric microdilution method; assay type: functional; procedure, shortened: as §1

Row | Structure (SMILES) | MIC (Escherichia coli [1]) [µg/mL] | MIC (Staphylococcus aureus [2]) [µg/mL] | MIC (Escherichia coli [3]) [µg/mL] | MIC (Staphylococcus aureus [4]) [µg/mL] | MIC (Klebsiella pneumoniae) [µg/mL] | MIC (Pseudomonas aeruginosa [5]) [µg/mL] | MIC (Acinetobacter lwoffii [6]) [µg/mL] | MIC (Escherichia coli [7]) [µg/mL] | MIC (Pseudomonas aeruginosa [8]) [µg/mL] | MIC (Staphylococcus aureus [9]) [µg/mL] | MIC (Staphylococcus aureus [10]) [µg/mL] | MIC (Staphylococcus aureus [11]) [µg/mL] | MIC (Acinetobacter lwoffii [12]) [µg/mL] | MIC (Pseudomonas aeruginosa [13]) [µg/mL] | MIC (Staphylococcus aureus [14]) [µg/mL] | MIC (Staphylococcus aureus [15]) [µg/mL] | MIC (Staphylococcus aureus [16]) [µg/mL]
1 | CCCCO[C@@H]1[C@@H](N)[C@@H](O[C@H]2[C@H](O)[C@@H](OCCCC)[C@H](N)C[C@@H]2N)O[C@H](CN)[C@H]1O | > 128 | > 128 | > 128 | > 128 | > 128 | > 128 | 64 (≈ 147 µM) | > 128 | > 128 | > 128 | 128 (≈ 295 µM) | > 128 | > 128 | > 128 | > 128 | > 128 | –
2 | NC[C@H]1O[C@H](O[C@H]2[C@H](O)[C@@H](OCc3cccc4ccccc34)[C@H](N)C[C@@H]2N)[C@H](N)[C@@H](OCc2cccc3ccccc23)[C@@H]1O | 16 (≈ 26.5 µM) | 8 (≈ 13.3 µM) | 32 (≈ 53.1 µM) | 16 (≈ 26.5 µM) | > 128 | > 128 | 16 (≈ 26.5 µM) | 32 (≈ 53.1 µM) | 32 (≈ 53.1 µM) | 16 (≈ 26.5 µM) | 32 (≈ 53.1 µM) | 8 (≈ 13.3 µM) | > 128 | 64 (≈ 106 µM) | 8 (≈ 13.3 µM) | 8 (≈ 13.3 µM) | 16 (≈ 26.5 µM)
3 | CCCCO[C@@H]1[C@@H](N)[C@@H](O[C@H]2[C@H](O)[C@@H](OCCCC)[C@H](N)C[C@@H]2N)O[C@H](CN)[C@H]1OCCCC | > 128 | > 128 | > 128 | > 128 | > 128 | > 128 | > 128 | > 128 | > 128 | > 128 | > 128 | > 128 | > 128 | > 128 | > 128 | > 128 | –
4 | NC[C@H]1O[C@H](O[C@H]2[C@H](O)[C@@H](OCCCc3ccc4ccccc4c3)[C@H](N)C[C@@H]2N)[C@H](N)[C@@H](OCCCc2ccc3ccccc3c2)[C@@H]1OCCCc1ccc2ccccc2c1 | 32 (≈ 38.7 µM) | > 128 | 128 (≈ 155 µM) | 128 (≈ 155 µM) | – | 128 (≈ 155 µM) | – | > 128 | 128 (≈ 155 µM) | > 128 | 64 (≈ 77.4 µM) | > 128 | – | 64 (≈ 77.4 µM) | 32 (≈ 38.7 µM) | 128 (≈ 155 µM) | 32 (≈ 38.7 µM)
5 | N[C@H]1[C@@H](O[C@H]2[C@H](O)[C@@H](OCc3cccc4ccccc34)[C@H](N)C[C@@H]2N)O[C@H](CO)[C@@H](O)[C@@H]1OCc1cccc2ccccc12 | 64 (≈ 106 µM) | 32 (≈ 53 µM) | 128 (≈ 212 µM) | 32 (≈ 53 µM) | 128 (≈ 212 µM) | > 128 | 128 (≈ 212 µM) | 128 (≈ 212 µM) | 64 (≈ 106 µM) | 64 (≈ 106 µM) | 64 (≈ 106 µM) | – | > 128 | 128 (≈ 212 µM) | 32 (≈ 53 µM) | 32 (≈ 53 µM) | 64 (≈ 106 µM)
6 | CCCCCCO[C@@H]1[C@@H](N)[C@@H](O[C@H]2[C@H](O)[C@@H](OCCCCCC)[C@H](N)C[C@@H]2N)O[C@H](CN)[C@H]1O | 128 (≈ 261 µM) | 128 (≈ 261 µM) | 128 (≈ 261 µM) | > 128 | > 128 | > 128 | > 128 | 128 (≈ 261 µM) | > 128 | 128 (≈ 261 µM) | > 128 | 128 (≈ 261 µM) | > 128 | > 128 | > 128 | 128 (≈ 261 µM) | 128 (≈ 261 µM)
7 | NC[C@H]1O[C@H](O[C@H]2[C@H](O)[C@@H](OCc3ccccc3)[C@H](N)C[C@@H]2N)[C@H](N)[C@@H](OCc2ccccc2)[C@@H]1O | – | > 128 | – | > 128 | – | – | – | – | – | > 128 | > 128 | – | – | – | > 128 | – | –
8 | NC[C@H]1O[C@H](O[C@H]2[C@H](O)[C@@H](O[C@H]3O[C@H](CO)[C@@H](O)[C@H](N)[C@H]3O)[C@H](N)C[C@@H]2N)[C@H](N)C[C@@H]1O [TOBRAMYCIN] | 32 (≈ 68.4 µM) | – | 0.5 (≈ 1.07 µM) | – | 4 (≈ 8.56 µM) | 1 (≈ 2.14 µM) | 0.5 (≈ 1.07 µM) | 64 (≈ 137 µM) | 0.5 (≈ 1.07 µM) | – | – | – | 1 (≈ 2.14 µM) | 128 (≈ 274 µM) | – | – | –
9 | NC[C@H]1O[C@H](O[C@H]2[C@H](O)[C@@H](OCc3ccccc3)[C@H](N)C[C@@H]2N)[C@H](N)[C@@H](OCc2ccccc2)[C@@H]1OCc1ccccc1 | > 128 | > 128 | > 128 | > 128 | > 128 | > 128 | > 128 | > 128 | > 128 | > 128 | > 128 | 64 (≈ 108 µM) | > 128 | > 128 | > 128 | > 128 | –

Reference: ChEMBL document CHEMBL2429794, “Tuning the antibacterial activity of amphiphilic neamine derivatives and comparison to paromamine homologues” (J Med Chem, 2013)
